Laboratory results as given in ChEMBL document CHEMBL1138570, “2-Acylhydrazino-5-arylpyrrole derivatives: synthesis and antifungal activity evaluation” (Eur J Med Chem, 2009).
In brackets after ≈: the same amount, converted by molar mass.

Columns and labels:
Type in all cases: functional
[1] = system: Candida albicans; test: Antimicrobial activity against Candida albicans ATCC 10231 by broth microdilution method
How it was run: (§1)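 MIC by NCCLS broth microdilution. Medium was RPMI 1640 with L-glutamine, buffered with 0.165 M MOPS at pH 7.0. Twofold drug dilutions ran 0.008–200 mg/L. Inoculum was set spectrophotometrically to 10⁶ CFU/mL, then diluted in medium to 2 ×10⁴ cells/mL. Plates were incubated overnight at 35 °C in humid air, agitated, and read visually and at 450 nm.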

[2] = system: Nakaseomyces glabratus; test: Antimicrobial activity against Candida glabrata by broth microdilution method; how it was run: as §1
[3] = system: Candida parapsilosis; test: Antimicrobial activity against Candida parapsilosis by broth microdilution method; conditions: Lodderomyces parapsilosis; how it was run: as §1
[4] = system: Pichia kudriavzevii; test: Antimicrobial activity against Candida krusei by broth microdilution method; how it was run: as §1
[5] = system: Candida albicans; test: Antimicrobial activity against Candida albicans ATCC 10231 after 72 hrs by broth microdilution method; conditions: ATCC 10231, 72 h
How it was run: (§2)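 MFC: after MIC reading, a sample from each well was plated on Sabouraud dextrose agar and incubated 72 h at 35 °C. MFC was taken as the minimum concentration killing >99% of the original inoculum. The MIC step was NCCLS broth microdilution in MOPS-buffered RPMI 1640 (pH 7.0), with 2 ×10⁴ cells/mL, overnight at 35 °C.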

[6] = system: Nakaseomyces glabratus; test: Antimicrobial activity against Candida glabrata after 72 hrs by broth microdilution method; how it was run: as §2
[7] = system: Candida parapsilosis; test: Antimicrobial activity against Candida parapsilosis after 72 hrs by broth microdilution method; conditions: Lodderomyces parapsilosis; how it was run: as §2
[8] = system: Pichia kudriavzevii; test: Antimicrobial activity against Candida krusei after 72 hrs by broth microdilution method; how it was run: as §2

For `CCOC(=O)c1cc(-c2ccc(OC)cc2)[nH]c1NNC(=O)CC`, the MIC [1] was 3.12 µg/mL (≈ 9.42 µM), the MIC [2] was 6.25 µg/mL (≈ 18.9 µM) and the MIC [3] was 12.5 µg/mL (≈ 37.7 µM). For the same compound, the MIC [4] was 25 µg/mL (≈ 75.4 µM), the MFC [5] was 12.5 µg/mL (≈ 37.7 µM) and the MFC [6] was 12.5 µg/mL (≈ 37.7 µM). It also gave an MFC [7] of 25 µg/mL (≈ 75.4 µM) and an MFC [8] of 100 µg/mL (≈ 302 µM).
Compound `CCOC(=O)c1cc(-c2ccc(OC)cc2)[nH]c1NNC(=O)CCOC` has an MIC [1] of 6.25 µg/mL (≈ 17.3 µM), an MIC [2] of 12.5 µg/mL (≈ 34.6 µM) and an MIC [3] of 25 µg/mL (≈ 69.2 µM). It also gave an MIC [4] of 50 µg/mL (≈ 138 µM), an MFC [5] of 6.25 µg/mL (≈ 17.3 µM) and an MFC [6] of 100 µg/mL (≈ 277 µM). For the same compound, the MFC [7] was 100 µg/mL (≈ 277 µM) and the MFC [8] was 100 µg/mL (≈ 277 µM).
Compound `CCC(=O)NNc1[nH]c(-c2ccccc2)cc1C#N` has an MIC [1] of 3.12 µg/mL (≈ 12.3 µM), an MIC [2] of 3.12 µg/mL (≈ 12.3 µM) and an MIC [3] of 3.12 µg/mL (≈ 12.3 µM). The MIC [4] was 1.56 µg/mL (≈ 6.13 µM), the MFC [5] was 6.25 µg/mL (≈ 24.6 µM) and the MFC [6] was 12.5 µg/mL (≈ 49.2 µM). For the same compound, the MFC [7] was 12.5 µg/mL (≈ 49.2 µM) and the MFC [8] was 12.5 µg/mL (≈ 49.2 µM).
`CCOC(=O)NNc1[nH]c(-c2ccccc2)cc1C(=O)OCC` gave an MIC [1] of 3.12 µg/mL (≈ 9.83 µM), an MIC [2] of 6.25 µg/mL (≈ 19.7 µM) and an MIC [3] of 6.25 µg/mL (≈ 19.7 µM). For the same compound, the MIC [4] was 12.5 µg/mL (≈ 39.4 µM), the MFC [5] was 3.12 µg/mL (≈ 9.83 µM) and the MFC [6] was 12.5 µg/mL (≈ 39.4 µM). The MFC [7] was 12.5 µg/mL (≈ 39.4 µM) and the MFC [8] was 25 µg/mL (≈ 78.8 µM).
In the case of `OC(Cn1cncn1)(Cn1cncn1)c1ccc(F)cc1F` [FLUCONAZOLE], the MIC [1] is reported as 0.78 µg/mL (≈ 2.55 µM), the MIC [2] is reported as 12.5 µg/mL (≈ 40.8 µM) and the MIC [3] is reported as 0.39 µg/mL (≈ 1.27 µM). The MIC [4] was 25 µg/mL (≈ 81.6 µM), the MFC [5] was greater than 100 µg/mL and the MFC [6] was greater than 100 µg/mL. It also gave an MFC [7] greater than 100 µg/mL and an MFC [8] of 50 µg/mL (≈ 163 µM).
`C[C@@H]1[C@H](O)[C@@H](C)/C=C/C=C/C=C/C=C/C=C/C=C/C=C/[C@H](O[C@@H]2O[C@H](C)[C@@H](O)[C@H](N)[C@@H]2O)C[C@@H]2O[C@](O)(C[C@@H](O)C[C@@H](O)[C@H](O)CC[C@@H](O)C[C@@H](O)CC(=O)O[C@H]1C)C[C@H](O)[C@H]2C(=O)O` [AMPHOTERICIN B] was tested, and the MIC [1] was 0.39 µg/mL (≈ 0.422 µM), the MIC [2] was 0.78 µg/mL (≈ 0.844 µM) and the MIC [3] was 0.78 µg/mL (≈ 0.844 µM). For the same compound, the MIC [4] was 0.78 µg/mL (≈ 0.844 µM), the MFC [5] was 0.78 µg/mL (≈ 0.844 µM) and the MFC [6] was 1.56 µg/mL (≈ 1.69 µM). The MFC [7] was 1.56 µg/mL (≈ 1.69 µM) and the MFC [8] was 1.56 µg/mL (≈ 1.69 µM).
`COCCC(=O)NNc1[nH]c(-c2ccc(OC)cc2)cc1C#N` gave an MIC [1] of 3.12 µg/mL (≈ 9.93 µM), an MIC [2] of 6.25 µg/mL (≈ 19.9 µM) and an MIC [3] of 6.25 µg/mL (≈ 19.9 µM). For the same compound, the MIC [4] was 3.12 µg/mL (≈ 9.93 µM), the MFC [5] was 6.25 µg/mL (≈ 19.9 µM) and the MFC [6] was 12.5 µg/mL (≈ 39.8 µM). For the same compound, the MFC [7] was 12.5 µg/mL (≈ 39.8 µM) and the MFC [8] was 6.25 µg/mL (≈ 19.9 µM).
`CCCC(=O)NNc1[nH]c(-c2ccc(Cl)cc2)cc1C(=O)OCC` was tested, and the MIC [1] was greater than 100 µg/mL, the MIC [2] was greater than 100 µg/mL and the MIC [3] was greater than 100 µg/mL. For the same compound, the MIC [4] was greater than 100 µg/mL, the MFC [5] was greater than 100 µg/mL and the MFC [6] was greater than 100 µg/mL. The MFC [7] was greater than 100 µg/mL and the MFC [8] was greater than 100 µg/mL.
In the case of `CCOC(=O)c1cc(-c2ccccc2)[nH]c1NNC(=O)C(C)C`, the MIC [1] is reported as greater than 100 µg/mL, the MIC [2] is reported as 6.25 µg/mL (≈ 19.8 µM) and the MIC [3] is reported as 25 µg/mL (≈ 79.3 µM). For the same compound, the MIC [4] was greater than 100 µg/mL, the MFC [5] was greater than 100 µg/mL and the MFC [6] was 12.5 µg/mL (≈ 39.6 µM). It also gave an MFC [7] of 100 µg/mL (≈ 317 µM) and an MFC [8] greater than 100 µg/mL.
In the case of `CCOC(=O)NNc1[nH]c(-c2ccc(OC)cc2)cc1C(=O)OC`, the MIC [1] is reported as 3.12 µg/mL (≈ 9.36 µM), the MIC [2] is reported as 12.5 µg/mL (≈ 37.5 µM) and the MIC [3] is reported as 25 µg/mL (≈ 75 µM). The MIC [4] was 50 µg/mL (≈ 150 µM), the MFC [5] was 6.25 µg/mL (≈ 18.7 µM) and the MFC [6] was 50 µg/mL (≈ 150 µM). The MFC [7] was greater than 100 µg/mL and the MFC [8] was greater than 100 µg/mL.
`COC(=O)c1cc(-c2ccccc2)[nH]c1NNC(C)=O` gave an MIC [1] of 3.12 µg/mL (≈ 11.4 µM), an MIC [2] of 6.25 µg/mL (≈ 22.9 µM) and an MIC [3] of 6.25 µg/mL (≈ 22.9 µM). For the same compound, the MIC [4] was 12.5 µg/mL (≈ 45.7 µM), the MFC [5] was 6.25 µg/mL (≈ 22.9 µM) and the MFC [6] was 25 µg/mL (≈ 91.5 µM). It also gave an MFC [7] of 25 µg/mL (≈ 91.5 µM) and an MFC [8] of 12.5 µg/mL (≈ 45.7 µM).
Work on `CCOC(=O)c1cc(-c2ccccc2)[nH]c1NNC(=O)CC` yielded an MIC [1] of 3.12 µg/mL (≈ 10.4 µM), an MIC [2] of 6.25 µg/mL (≈ 20.7 µM) and an MIC [3] of 6.25 µg/mL (≈ 20.7 µM). It also gave an MIC [4] of 12.5 µg/mL (≈ 41.5 µM), an MFC [5] of 12.5 µg/mL (≈ 41.5 µM) and an MFC [6] of 12.5 µg/mL (≈ 41.5 µM). It also gave an MFC [7] of 25 µg/mL (≈ 83 µM) and an MFC [8] of 25 µg/mL (≈ 83 µM).
In the case of `CCOC(=O)c1cc(-c2ccc(OC)cc2)[nH]c1NNC(C)=O`, the MIC [1] is reported as 3.12 µg/mL (≈ 9.83 µM), the MIC [2] is reported as 6.25 µg/mL (≈ 19.7 µM) and the MIC [3] is reported as 50 µg/mL (≈ 158 µM). The MIC [4] was 12.5 µg/mL (≈ 39.4 µM), the MFC [5] was 3.12 µg/mL (≈ 9.83 µM) and the MFC [6] was 12.5 µg/mL (≈ 39.4 µM). It also gave an MFC [7] of 50 µg/mL (≈ 158 µM) and an MFC [8] of 25 µg/mL (≈ 78.8 µM).
Compound `CCOC(=O)c1cc(-c2ccccc2)[nH]c1NNC(C)=O` has an MIC [1] of 12.5 µg/mL (≈ 43.5 µM), an MIC [2] of 12.5 µg/mL (≈ 43.5 µM) and an MIC [3] of 50 µg/mL (≈ 174 µM). The MIC [4] was 50 µg/mL (≈ 174 µM), the MFC [5] was 12.5 µg/mL (≈ 43.5 µM) and the MFC [6] was greater than 100 µg/mL. The MFC [7] was 100 µg/mL (≈ 348 µM) and the MFC [8] was 50 µg/mL (≈ 174 µM).
With `CCOC(=O)c1cc(-c2ccc(OC)cc2)[nH]c1NNC(=O)C(C)C` the MIC [1] was 6.25 µg/mL (≈ 18.1 µM), the MIC [2] was greater than 100 µg/mL and the MIC [3] was 6.25 µg/mL (≈ 18.1 µM). It also gave an MIC [4] of 12.5 µg/mL (≈ 36.2 µM), an MFC [5] of 12.5 µg/mL (≈ 36.2 µM) and an MFC [6] greater than 100 µg/mL. It also gave an MFC [7] greater than 100 µg/mL and an MFC [8] greater than 100 µg/mL.
`CCOC(=O)c1cc(-c2ccc(Cl)cc2)[nH]c1NNC(C)=O` showed an MIC [1] greater than 100 µg/mL, an MIC [2] greater than 100 µg/mL and an MIC [3] of 12.5 µg/mL (≈ 38.8 µM). It also gave an MIC [4] of 25 µg/mL (≈ 77.7 µM), an MFC [5] greater than 100 µg/mL and an MFC [6] greater than 100 µg/mL. For the same compound, the MFC [7] was 25 µg/mL (≈ 77.7 µM) and the MFC [8] was 50 µg/mL (≈ 155 µM).
For `COCCC(=O)NNc1[nH]c(-c2ccc(OC)cc2)cc1C(=O)OC`, the MIC [1] was 6.25 µg/mL (≈ 18 µM), the MIC [2] was 6.25 µg/mL (≈ 18 µM) and the MIC [3] was 6.25 µg/mL (≈ 18 µM). For the same compound, the MIC [4] was 6.25 µg/mL (≈ 18 µM), the MFC [5] was 6.25 µg/mL (≈ 18 µM) and the MFC [6] was 25 µg/mL (≈ 72 µM). The MFC [7] was 12.5 µg/mL (≈ 36 µM) and the MFC [8] was 25 µg/mL (≈ 72 µM).
`CCOC(=O)NNc1[nH]c(-c2ccc(OC)cc2)cc1C(=O)OCC` gave an MIC [1] of 3.12 µg/mL (≈ 8.98 µM), an MIC [2] of 6.25 µg/mL (≈ 18 µM) and an MIC [3] of 6.25 µg/mL (≈ 18 µM). It also gave an MIC [4] of 12.5 µg/mL (≈ 36 µM), an MFC [5] of 3.12 µg/mL (≈ 8.98 µM) and an MFC [6] of 25 µg/mL (≈ 72 µM). For the same compound, the MFC [7] was 25 µg/mL (≈ 72 µM) and the MFC [8] was 100 µg/mL (≈ 288 µM).
